{"data": "Measurements gathered from unrelated publications", "target": "Focal adhesion kinase 1 (PTK2, Homo sapiens, UniProt Q05397)", "note": "Lines come from different studies, so protocols differ."}
{"SMILES": "C[C@H]1CC[C@H](n2c3cnccc3c3cnc(Nc4ccc5c(n4)CCN(C(=O)CO)C5)nc32)CC1", "assay": "cell-free assay, inhibitor", "conditions": "1 µM", "endpoint": "remaining signal", "result": "69%"}
{"SMILES": "CO[C@@H]1[C@H](N(C)C(=O)c2ccccc2)C[C@H]2O[C@]1(C)n1c3ccccc3c3c4c(c5c6ccccc6n2c5c31)C(=O)NC4", "assay": "enzyme activity, inhibitor", "conditions": "1 µM", "endpoint": "inhibition", "result": "2%"}
{"SMILES": "Cc1cc(O)c(-c2ccc([C@@H](C)CN(C)C)cc2)c2c1[nH]c(=O)c1sccc12", "assay": "enzyme activity, inhibitor", "conditions": "0.1 µM", "endpoint": "inhibition", "result": "8.92%"}
{"SMILES": "COc1ccc2oc(-c3ccc4nc(N)oc4c3)c/c(=N\\c3ccccc3NC(=O)CCN)c2c1", "assay": "binding", "conditions": "1 µM", "endpoint": "remaining binding", "result": "84%"}
{"SMILES": "C=CC(=O)N1CCC[C@@H](n2nc(-c3ccc(Oc4ccccc4)cc3)c3c(N)ncnc32)C1", "assay": "enzyme activity, inhibitor", "conditions": "1 µM", "endpoint": "inhibition", "result": "5%"}
{"SMILES": "CCCCC(=O)Nc1ccc(-c2ccc3ncn(CCC)c(=O)c3c2)cn1", "assay": "binding, competition with immobilised ligand", "conditions": "0.5 µM", "endpoint": "remaining binding", "result": "87%"}
{"SMILES": "C#Cc1cc(-c2cc(Nc3nc(N[C@@H](C)c4ccc(F)cn4)ncc3Cl)n[nH]2)ccc1C=O", "assay": "enzyme activity, inhibitor", "conditions": "0.2 µM", "endpoint": "inhibition", "result": "31.2%"}
{"SMILES": "N#Cc1ccc(NC(=O)Nc2ccccc2)cc1", "assay": "cell-free assay, competition with immobilised ligand", "conditions": "25 µM", "endpoint": "remaining binding", "result": "100%"}
{"SMILES": "Cc1ccc(NC(=O)c2ccnc(C(F)(F)F)c2)cc1-c1cc(OCCO)nc(N2CCOCC2)c1", "assay": "cell-free assay", "conditions": "1 µM", "endpoint": "remaining signal", "result": "100%"}
{"SMILES": "C#Cc1cnc(Nc2ccnc(CO)c2)nc1Nc1ccccc1S(C)(=O)=NC#N (stereo not shown)", "assay": "cell-free assay", "conditions": "1 µM", "endpoint": "remaining signal", "result": "40%"}
